This is an account of results in paper PMC4100979 (Chembiochem : a European journal of chemical biology, 2013).

Entries after “also recorded” stand apart in the source; their conditions may differ.

For experiment [1], the system named is GLP-1R and SUR1 on βTC3 cells. As to the kind of experiment: Competition of 15 nM Eu-GLP-1/Glb 10 by unlabelled monomers in live βTC3 cells. Format: binding. The note with it: 1.6 nM monomer vs 15 nM Eu-GLP-1/Glb 10, 1 hr, Figure 3. An outline of the steps:
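βTC3 cells, ~70,000/well, grown 3 days. They were exposed for 1 h to 15 nM Eu-labelled bivalent ligand with 4.1 fM or 1.6 nM unlabelled GLP-1 or Glb, in RPMI binding medium (1 mM 1,10-phenanthroline, 200 mg/L bacitracin, 0.5 mg/L leupeptin, 0.2% BSA). Non-specific binding was not measured. Cells were washed three times, then given enhancement solution for ≥30 min at 37°C. Eu time-resolved fluorescence was read at 340/615 nm. Quadruplicates unless noted.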

The target in experiment [2] is T1, GLP-1R on βTC3 cells (Mus musculus, UniProt O35659).
T1 sequence (O35659 22-463): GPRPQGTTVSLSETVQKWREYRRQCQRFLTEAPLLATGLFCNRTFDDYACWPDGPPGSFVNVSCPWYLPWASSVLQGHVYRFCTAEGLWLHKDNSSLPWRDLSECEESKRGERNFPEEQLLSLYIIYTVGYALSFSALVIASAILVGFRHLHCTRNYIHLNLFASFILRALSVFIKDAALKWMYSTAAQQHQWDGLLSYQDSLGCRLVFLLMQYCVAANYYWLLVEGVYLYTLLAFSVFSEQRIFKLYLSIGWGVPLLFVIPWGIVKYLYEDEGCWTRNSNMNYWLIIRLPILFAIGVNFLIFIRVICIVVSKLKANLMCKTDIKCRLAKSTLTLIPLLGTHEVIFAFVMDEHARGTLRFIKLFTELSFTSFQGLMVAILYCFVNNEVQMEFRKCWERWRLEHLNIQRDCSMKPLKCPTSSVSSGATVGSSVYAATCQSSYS
The experiment can be described thus: Saturation binding of bivalent Eu-labelled ligand in presence of unlabelled Glb. The note with it: 300 nM Glb, below 35 nM Eu-ligand.

The test system of experiment [3] is INS 832/3 cells. The experiment can be described thus: Insulin secretion. Format: cell-based, rat. As to conditions: 20 mM glucose vs 1 mM glucose, 2 hour incubation; p<0.05. An outline of the steps:
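INS 832/3 cells were seeded at 500,000/well and grown 72 h. They were rinsed in HBSS with 1 mM glucose, then held 2 h in the same. Medium was replaced with the test glucose level (1 or 20 mM) ± secretagogues for 2 h. Secreted insulin was measured by rat insulin ELISA (ng/ml) and expressed as % of the mean 1 mM glucose secretion within each experiment.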

In the case of `COc1ccc(Cl)cc1C(=O)NCCc1ccc(S(=O)(=O)NC(=O)NC2CCCCC2)cc1` [Glb, glibenclamide], the “effect of unlabelled monomer on bivalent binding” value in experiment [1] is on record as “bivalent binding is lost”. The “effect of unlabelled Glb on high affinity binding of Eu-GLP-1/Glb 10” value in experiment [2] was “blocks high affinity binding; also recorded: blocked the high affinity binding”. As to `OC[C@H]1OC(O)[C@H](O)[C@@H](O)[C@@H]1O` (stereo partly shown) [glucose], the “induction of insulin secretion by glucose” value in experiment [3] is ~ 4 fold. With “GLP-1: unlabelled GLP-1 monomer used as competitor”, the “effect of unlabelled monomer on bivalent binding” value in experiment [1] is reported as “bivalent binding is lost”.
